In brackets after ≈: the same amount, converted by molar mass. Activity calls are given as the source filed them. The rule behind the calls is not given here.
Key:
[1] = Metabolic stability in mouse liver microsomes assessed as compound remaining after 0.5 hr; format: ADME, Microsome; conditions: read-out: Stability
How it was run: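 Test compound incubated 0.5 h with mouse liver microsomes. Result given as percent of parent remaining.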

[2] = 1-Octanol-phosphate buffered saline distribution coefficient, log D of the compound at pH 7.4; format: physicochemical
How it was run: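 logD measured by partitioning between 1-octanol and phosphate-buffered saline, pH 7.4.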

[3] = biological target: Long-chain fatty acid transport protein 1 (Mus musculus, UniProt Q60714); assay: Inhibition of mouse FLAG-tagged FATP1-mediated [1-14C] oleic acid conversion to [1-14C] oleoyl-CoA after 20 mins by scintillation counting analysis
How it was run: (§1)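 Purified FLAG-tagged human or mouse FATP1 run in a cell-free acyl-CoA synthetase assay. Protein incubated with 10 µM [1-14C]oleic acid, 0.5 mM ATP, 0.5 mM CoA, 5 mM MgCl2, 30 mM NaCl, 0.05% Triton X-100 and 2 mM DTT in 100 mM Tris-HCl pH 7.4 for 20 min at 37 °C. Free oleate removed by heptane washes. Aqueous-phase radioactivity counted by scintillation. FLAG-luciferase background subtracted. IC50 is the mean of n ≥ 2.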

[4] = biological target: Long-chain fatty acid transport protein 1 (Homo sapiens, UniProt Q6PCB7); assay: Inhibition of human FLAG-tagged FATP1-mediated [1-14C] oleic acid conversion to [1-14C] oleoyl-CoA after 20 mins by scintillation counting analysis; how it was run: as §1
[5] = Ratio of drug uptake in soleus muscle to plasma in mouse at 10 mg/kg, po after 1 week of repeated compound administration; format: ADME, organism-based; set-up: dose 10 mg/kg, route oral
How it was run: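 Mice received repeated oral dosing at 10 mg/kg for 1 week. Soleus and plasma concentrations measured 3 h after dosing. Kp taken as the soleus-to-plasma ratio.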

[6] = Oral bioavailability in mouse at 10 mg/kg; format: ADME, organism-based; conditions: in vivo
[7] = Clearance in mouse at 1 mg/kg, iv; format: ADME, organism-based; set-up: dose 1 mg/kg, route intravenous; conditions: in vivo
How it was run: (§2)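 Single 1 mg/kg intravenous dose to mice in DMA/PG/(20% HPβCD in saline) 10/10/80. Values are the mean of two mice.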

[8] = AUC in mouse at 10 mg/kg, po; format: ADME, organism-based; set-up: dose 10 mg/kg, route oral; conditions: plasma
How it was run: (§3)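 Single 10 mg/kg oral dose to mice in DMA/PG/(20% HPβCD in saline) 10/10/80. Values are the mean of three mice.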

Mus musculus [9] = assay: Free Cmax in mouse at 10 mg/kg, po; format: ADME, organism-based; set-up: dose 10 mg/kg, route oral; conditions: in vivo
How it was run: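 Free Cmax calculated as plasma unbound fraction (%) multiplied against the […], from mice given 10 mg/kg orally in DMA/PG/(20% HPβCD/saline) 10/10/80, n = 3.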

[10] = Volume of distribution in mouse at 1 mg/kg, iv; format: ADME, organism-based; set-up: dose 1 mg/kg, route intravenous; conditions: in vivo; how it was run: as §2
[11] = Cmax in mouse at 10 mg/kg, po; format: ADME, organism-based; set-up: dose 10 mg/kg, route oral; conditions: in vivo; how it was run: as §3
[12] = Tmax in mouse at 10 mg/kg, po; format: ADME, organism-based; set-up: dose 10 mg/kg, route oral; conditions: in vivo; how it was run: as §3
[13] = Fraction unbound in mouse plasma at 10 mg/kg, po; format: ADME, organism-based; set-up: dose 10 mg/kg, route oral
How it was run: (§4)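 Unbound fraction (%) measured in mouse plasma.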

[14] = Solubility in Japanese Pharmacopoeia second fluid; format: physicochemical; conditions: pH 6.8
[15] = Solubility in Japanese Pharmacopoeia first fluid; format: physicochemical; conditions: pH 1.2
Mus musculus [16] = assay: In vivo inhibition of FATP1 in high-fat diet fed mouse assessed as decrease in triglyceride content in liver at 1 to 100 mg/kg, po after 3 weeks
Mus musculus [17] = assay: In vivo inhibition of FATP1 in high-fat diet fed mouse assessed as decrease in triglyceride content in soleus muscle at 1 to 100 mg/kg, po after 3 weeks
Mus musculus [18] = assay: In vivo inhibition of FATP1 in high-fat diet fed mouse assessed as decrease in triglyceride content in white gastrocnemius muscle at 1 to 100 mg/kg, po after 3 weeks
Mus musculus [19] = assay: In vivo inhibition of FATP1 in high-fat diet fed mouse assessed as decrease in triglyceride content in soleus muscle at 3 to 30 mg/kg, po after 4 weeks; format: functional, organism-based
How it was run: (§5)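 Mice kept on a high-fat diet for 4 weeks and given the compound orally at 3/10/30, 10/30/100 or 1/10/100 mg/kg. The 1–100 mg/kg series was run for 3 weeks. Triglyceride content measured in liver, white gastrocnemius and soleus, compared against HFD vehicle controls, P < 0.05.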

Mus musculus [20] = assay: In vivo inhibition of FATP1 in high-fat diet fed mouse assessed as decrease in triglyceride content in liver at 3 to 30 mg/kg, po after 4 weeks; format: functional, organism-based; how it was run: as §5
Mus musculus [21] = assay: In vivo inhibition of FATP1 in high-fat diet fed mouse assessed as decrease in triglyceride content in white gastrocnemius muscle at 3 to 30 mg/kg, po after 4 weeks; format: functional, organism-based; how it was run: as §5
Mus musculus [22] = assay: In vivo inhibition of FATP1 in high-fat diet fed mouse assessed as decrease in triglyceride content in soleus muscle at 10 to 100 mg/kg, po after 4 weeks; format: functional, organism-based; how it was run: as §5
Mus musculus [23] = assay: In vivo inhibition of FATP1 in high-fat diet fed mouse assessed as decrease in triglyceride content in liver at 10 to 100 mg/kg, po after 4 weeks; format: functional, organism-based; how it was run: as §5
Mus musculus [24] = assay: In vivo inhibition of FATP1 in high-fat diet fed mouse assessed as decrease in triglyceride content in white gastrocnemius muscle at 10 to 100 mg/kg, po after 4 weeks; format: functional, organism-based; how it was run: as §5
[25] = Clearance in mouse at 5 mg/kg, iv; format: ADME, organism-based; set-up: dose 5 mg/kg, route intravenous; conditions: in vivo
[26] = Volume of distribution in mouse at 5 mg/kg, iv; format: ADME, organism-based; set-up: dose 5 mg/kg, route intravenous; conditions: in vivo
[27] = Plasma protein binding in mouse at 10 mg/kg, po; format: ADME, organism-based; set-up: dose 10 mg/kg, route oral; conditions: read-out: PPB (converted); how it was run: as §4

Chain of Long-chain fatty acid transport protein 1 (Mus musculus, UniProt Q60714) (Q60714 whole entry): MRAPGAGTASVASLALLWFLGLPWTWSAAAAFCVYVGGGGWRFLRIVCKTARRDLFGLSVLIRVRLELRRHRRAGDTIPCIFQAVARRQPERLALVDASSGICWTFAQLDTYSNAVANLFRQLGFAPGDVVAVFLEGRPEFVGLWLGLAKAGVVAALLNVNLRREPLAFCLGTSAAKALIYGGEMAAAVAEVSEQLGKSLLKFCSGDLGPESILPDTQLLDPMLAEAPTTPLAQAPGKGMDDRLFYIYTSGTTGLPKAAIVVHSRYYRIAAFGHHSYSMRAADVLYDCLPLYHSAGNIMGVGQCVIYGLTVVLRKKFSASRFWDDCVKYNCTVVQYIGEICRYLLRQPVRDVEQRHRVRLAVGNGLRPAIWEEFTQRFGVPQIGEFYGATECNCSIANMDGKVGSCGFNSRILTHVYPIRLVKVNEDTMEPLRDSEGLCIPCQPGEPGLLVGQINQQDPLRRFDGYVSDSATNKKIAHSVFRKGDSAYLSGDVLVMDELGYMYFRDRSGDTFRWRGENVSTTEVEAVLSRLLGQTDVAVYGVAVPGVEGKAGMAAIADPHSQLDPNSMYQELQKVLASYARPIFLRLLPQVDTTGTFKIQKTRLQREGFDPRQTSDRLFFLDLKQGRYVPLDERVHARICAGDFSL
Chain of Long-chain fatty acid transport protein 1 (Homo sapiens, UniProt Q6PCB7) (Q6PCB7 whole entry): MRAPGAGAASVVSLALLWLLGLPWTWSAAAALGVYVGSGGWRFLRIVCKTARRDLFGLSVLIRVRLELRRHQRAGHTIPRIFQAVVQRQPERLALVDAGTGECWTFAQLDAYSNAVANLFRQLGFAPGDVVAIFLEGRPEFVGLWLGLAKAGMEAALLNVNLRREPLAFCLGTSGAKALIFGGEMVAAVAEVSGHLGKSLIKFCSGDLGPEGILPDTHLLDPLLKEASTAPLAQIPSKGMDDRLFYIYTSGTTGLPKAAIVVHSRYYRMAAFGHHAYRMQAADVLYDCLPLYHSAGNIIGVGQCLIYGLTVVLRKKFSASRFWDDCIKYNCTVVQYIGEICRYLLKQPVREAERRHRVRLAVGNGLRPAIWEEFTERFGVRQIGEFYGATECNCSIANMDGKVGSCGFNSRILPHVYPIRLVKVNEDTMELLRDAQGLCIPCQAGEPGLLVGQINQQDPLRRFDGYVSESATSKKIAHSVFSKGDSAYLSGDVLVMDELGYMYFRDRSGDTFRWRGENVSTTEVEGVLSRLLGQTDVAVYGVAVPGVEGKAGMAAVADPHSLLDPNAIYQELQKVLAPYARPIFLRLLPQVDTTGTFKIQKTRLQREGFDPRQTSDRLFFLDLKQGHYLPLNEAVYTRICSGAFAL

Compound | remaining at 0.5 h [1] [%] | logD [2] | IC50 [3] [nM] | IC50 [4] [nM] | also measured
CN(C(=O)CN1CCN(c2ccc(F)cn2)CC1)c1nc2c(s1)CCCC2 | 65 | 3.9 | 620 | 41 | 
O=C(CN1CCN(c2ccc(F)cc2)CC1)Nc1nc2c(s1)CCC2 |  | 4 | > 10000 | 490 | 
O=C(CN1CCN(c2ccc(F)cc2)CC1)Nc1nc2ccccc2s1 |  | 4.4 | > 10000 | 490 | 
O=C(CN1CCN(c2ccc(F)cn2)CC1)c1c[nH]c2ccccc12 |  |  | > 10000 | > 1000 | 
O=C(CN1CCN(c2cccc(F)c2)CC1)Nc1nc2c(s1)CCCC2 |  |  | > 10000 | > 1000 | 
O=C(CN1CCN(c2ccc(F)cn2)CC1)Nc1nc2c(s1)CCCC2 | 63 | 4.1 | 600 | 46 | Kp at 168 h [5]: 0.03; bioavailability [6]: 100%; clearance [7]: 5 mL/min/kg; AUC [8]: 36000 ng·h/mL; fCmax (Mus musculus [9]): 0.0083 µg/mL; Vd [10]: 0.57 L/kg; Cmax [11]: 5500 ng/mL; Tmax [12]: 19.8 min; fraction unbound [13]: 0.0015; solubility [14]: 2.4 µg/mL (≈ 6.39 µM); solubility [15]: 700 µg/mL (≈ 1860 µM); inhibition (Mus musculus [16]): inactive; inhibition (Mus musculus [17]): inactive; inhibition (Mus musculus [18]): inactive
O=C(CN1CCN(c2ccc(F)cc2)CC1)Nc1nc2c(o1)CCCC2 | 53 | 3 | 5400 | 180 | 
O=C(CN1CCN(c2ccc(F)cn2)CC1)Nc1nc2c(o1)CCCC2 | 63 | 2.7 | 1700 | 100 | 
Cc1ccc(N2CCN(CC(=O)Nc3nc4c(s3)CCCC4)CC2)cc1 |  | 4.8 | > 10000 | 250 | 
Cc1nc(NC(=O)CN2CCN(c3ccc(F)cc3)CC2)sc1C | 56 | 3.7 | 1700 | 430 | 
O=C(CN1CCN(c2ccc(F)cn2)CC1)c1cnc2ccccn12 | 98 | 2.5 | 290 | 130 | 
O=C(CN1CCN(c2ccccn2)CC1)Nc1nc2c(s1)CCCC2 |  | 3.9 | 4900 | 200 | 
O=C(CN1CCN(c2ccc(F)cn2)CC1)c1cnn2ccccc12 | 84 | 2.5 | 1100 | 330 | 
O=C(CN1CCN(c2ccccc2)CC1)Nc1nc2c(s1)CCCC2 |  | 4.3 | 9000 | 280 | 
O=C(CN1CCN(c2ccc(F)cc2)CC1)Nc1nccs1 |  | 2.8 | > 10000 | > 1000 | 
O=C(CN1CCN(c2ccc(F)cn2)CC1)c1ncc2ccccn12 |  |  | > 10000 | > 1000 | 

Compound | remaining at 0.5 h [1] [%] | logD [2] | IC50 [3] [nM] | IC50 [4] [nM] | also measured
Cc1nc2ccccn2c1C(=O)CN1CCN(c2ccc(F)cn2)CC1 | 52 | 2.8 | 390 | 430 | inhibition (Mus musculus [19]): inactive; inhibition (Mus musculus [20]): inactive; inhibition (Mus musculus [21]): inactive; Kp at 168 h [5]: 1.1; bioavailability [6]: 21%; clearance [7]: 6.4 mL/min/kg; AUC [8]: 5500 ng·h/mL; fCmax (Mus musculus [9]): 0.61 µg/mL; Vd [10]: 0.2 L/kg; Cmax [11]: 2200 ng/mL; Tmax [12]: 19.8 min; fraction unbound [13]: 0.275; solubility [14]: 350 µg/mL (≈ 990 µM); solubility [15]: > 700 µg/mL
O=C(CN1CCN(C2CCCCC2)CC1)Nc1nc2c(s1)CCCC2 |  | 3 | > 10000 | > 1000 | 
O=C(CN1CCN(c2ccc(F)cc2)CC1)Nc1nc2c(s1)CCCCC2 |  | 5 | 2000 | 120 | 
O=C(CN1CCN(c2ccc(F)cn2)CC1)c1cnc2n1CCCC2 | 86 | 2.1 | 160 | 100 | 
O=C(CN1CCN(c2ccc(F)cn2)CC1)c1coc2ccccc12 | 76 | 3.9 | 1900 | 470 | 
Cc1nc2n(c1C(=O)CN1CCN(c3ccc(F)cn3)CC1)CCCC2 | 55 | 2.5 | 400 | 190 | 
O=C(CN1CCN(c2nccs2)CC1)Nc1nc2c(s1)CCCC2 |  | 3.8 | 7900 | 520 | 
O=C(CN1CCN(c2cccnc2)CC1)Nc1nc2c(s1)CCCC2 |  | 3.3 | > 10000 | > 1000 | 
O=C(CN1CCN(c2ccc(F)cn2)CC1)c1n[nH]c2ccccc12 |  | 2.8 | > 10000 | > 1000 | 
CCN(C(=O)CN1CCN(c2ccc(F)cn2)CC1)c1nc2c(s1)CCCC2 |  |  | > 10000 | 780 | 
O=C(CN1CCN(c2ccc(F)cc2)CC1)Nc1nc2c(s1)CCCC2 | 42 | 4.5 | 4000 | 77 | 
O=C(CN1CCN(c2ccncc2)CC1)Nc1nc2c(s1)CCCC2 |  | 2 | > 10000 | > 1000 | 
O=C(CN1CCN(C(=O)c2ccccc2)CC1)Nc1nc2c(s1)CCCC2 |  | 2.1 | > 10000 | > 1000 | 
Cc1nc2ccccn2c1C(=O)CN1CCN(c2ccccc2)CC1 |  |  |  | 3000 | 
O=C(CN1CCN(c2ncccn2)CC1)Nc1nc2c(s1)CCCC2 |  | 3.7 | > 10000 | > 1000 | 
CC1CCc2sc(NC(=O)CN3CCN(c4ccc(F)cc4)CC3)nc2C1 (stereo unspecified) | 30 | 5.1 | 5100 | 26 | inhibition (Mus musculus [22]): inactive; inhibition (Mus musculus [23]): inactive; inhibition (Mus musculus [24]): inactive; Kp at 168 h [5]: 0.33; bioavailability [6]: 62%; clearance [25]: 46 mL/min/kg; Vd [26]: 1.5 L/kg; AUC [8]: 2300 ng·h/mL; fCmax (Mus musculus [9]): 0.0077 µg/mL; Cmax [11]: 1800 ng/mL; Tmax [12]: 15 min; fraction unbound [27]: 0.0043; fraction unbound [13]: 0.0043; solubility [14]: 0.7 µg/mL (≈ 1.8 µM); solubility [15]: 540 µg/mL (≈ 1390 µM)
